Data from ChEMBL document CHEMBL1144324, “2,3-Dimethoxy-5-methyl-1,4-benzoquinones and 2-methyl-1,4-naphthoquinones: glycation inhibitors with lipid peroxidation activity” (Bioorg Med Chem Lett, 2005).

Experiments:
Format in all cases: functional, organism-based
[1] = species: Bos taurus; assay: Inhibitory concentration against bovine serum albumin glycation was determined
[2] = species: Rattus norvegicus; assay: Inhibitory concentration against lipid peroxidation in rat
How it was run: (§1)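 TBARS assay in rat brain homogenate (5 mg protein/mL). Compound was preincubated with homogenate 20 min at 37 °C with shaking, then peroxidation was started with 0.02 mM FeCl2 and 0.25 mM ascorbic acid for 30 min at 37 °C. The reaction was stopped with perchloric acid and centrifuged. Supernatant was reacted with 0.5% TBA at 80 °C for 1 h and A532 read against a 1,1,3,3-tetraethoxypropane standard.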

[3] = species: Rattus norvegicus; assay: Inhibitory concentration for lipid peroxidation in rat; how it was run: as §1
[4] = species: Bos taurus; assay: Inhibitory concentration against bovine serum albumin glycation; Not active from 3.80 nM to 1.00 mM

Row | SMILES | IC50 [1] [µM] | IC50 [2] [µM] | IC50 [3] [µM] | IC50 [4]
1 | CC1=C(Br)C(=O)c2ccccc2C1=O | 144 | 1.1 | – | –
2 | COC1=C(OC)C(=O)C(C(=O)NCCc2ccccc2)=C(C)C1=O | – | – | 29.2 | –
3 | COC1=C(OC)C(=O)C(c2ccccc2)=C(C)C1=O | 218 | 39.4 | – | –
4 | CC1=C(Cl)C(=O)c2ccccc2C1=O | 199 | 1.41 | – | –
5 | Cc1c(C)c2c(c(C)c1O)CC[C@@](C)(CCC[C@H](C)CCC[C@H](C)CCCC(C)C)O2 [ALPHA-TOCOPHEROL] | – | – | – | Not Active
6 | CC1=CC(=O)c2ccccc2C1=O [MENADIONE] | – | 12.2 | – | –
